Values belong to the compound of their own block, whether it stands above or below them.
How the values were obtained:
hepatic DNA = conditions: rats given 0.5 mmol/kg, 24 h, HPLC/MS/MS; cited from earlier work
[1] = tested on: 12-O-tetradecanoyl phorbol 13-acetate responsive element and nuclear factor-kappaB-binding activity; conditions: in an ROS-dependent fashion; cited from earlier work
[2] = tested on: CHO cells that are NER deficient (or proficient) and express mouse P4501A2 plus human aryl sulfotransferase or NAT genes; assay type: cell-based, Chinese hamster; conditions: two cell lines both deficient in NER, one expressing CYP1A2 and NAT2, 100 μM –1 mM
Method in brief: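 These are engineered CHO lines, heterozygous at aprt. UV5 (NER-deficient, XPD/ERCC2 defect) transfected with mouse CYP1A2, then human NAT2 or aryl sulfotransferase; NER-proficient counterparts were included. Parent alkylanilines were dosed at 50 μM–1 mM, and N-hydroxy or aminophenol metabolites at 5–500 μM. Mutant fraction was determined by 8-azaadenine selection.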

ct-DNA = experiment: Effect of Phase II conjugation activity on DNA adduct formation in vitro; assay type: biochemical; conditions: human liver S9, 1 μM [14C]amine, 6 h at 37°C, NAT cofactors
tissue DNA = conditions: C57/BL6 mice, dose ∼1 μmol/kg, accelerator mass spectrometry; cited from earlier work
[3] = tested on: human lymphoblastoid TK6 cells; conditions: cited from earlier work; for cell death: TK6 cells; for viability: TK6 cells exposed to millimolar concentrations
[4] = tested on: CHO cells that are NER deficient (or proficient) and express mouse P4501A2 plus human aryl sulfotransferase or NAT genes; assay type: cell-based, Chinese hamster; conditions: for contribution of aryl sulfotransferase relative to NAT2: NER-deficient cells expressing CYP1A2 and either phase II enzyme; for potency in inducing both responses (cytotoxicity and mutagenicity), influence of NER status: cell lines expressing CYP1A2 and NAT2; for cytotoxicity: two cell lines both deficient in NER, one expressing CYP1A2 and NAT2, 100 μM –1 mM
Method in brief: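 CHO lines derived from AA8 via UV5 (NER-deficient through an induced XPD/ERCC2 defect). UV5P3 carries mouse CYP1A2 cDNA and was further transfected with human aryl sulfotransferase (HAST1) or NAT2; NER-proficient counterparts were also used. Exposure to parent alkylanilines at 50 μM–1 mM, or to N-hydroxy or aminophenol metabolites at 5–500 μM. Viability was scored by trypan blue exclusion 24 h after treatment.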

[5] = tested on: AA8 CHO cells (NER proficient) and UV5 cells (NER deficient); assay type: cell-based, Chinese hamster; conditions: for cytotoxicity: AA8 and UV5 cells, absence of human liver S9, 100 μM–1 mM; for influence of NER status on cytotoxicity: UV5 (NER deficient) versus AA8 (NER proficient), absence of human liver S9
Method in brief: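 AA8 (NER-proficient) and UV5 (NER-deficient; induced XPD/ERCC2 defect) CHO lines, neither expressing significant phase I or II enzymes, exposed to parent alkylanilines at 50 μM–1 mM without human liver S9. Viability was scored by trypan blue exclusion 24 h after treatment.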

[6] = tested on: AA8 CHO cells (NER proficient) and UV5 cells (NER deficient); experiment: aprt mutant fraction in AA8 and UV5 CHO cells, 8-azaadenine selection; assay type: cell-based, Chinese hamster; conditions: absence of human liver S9, 100 μM–1 mM
Method in brief: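 AA8 (NER-proficient) and UV5 (NER-deficient, XPD/ERCC2 defect) CHO cells, neither expressing significant phase I or phase II enzymes, were exposed without human liver S9. Doses were parent alkylanilines at 50 μM–1 mM, or N-hydroxy and aminophenol metabolites at 5–500 μM. Mutant fraction at the heterozygous aprt locus was determined by 8-azaadenine selection.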

bladder cancer [7] = conditions: population-based study, Los Angeles county; cited from earlier work
Nrf2 = conditions: in vivo in mice; cited from earlier work
[8] = tested on: HPRT gene of human lymphoblastoid TK6 cells; conditions: cited from earlier work
humans = conditions: ref International Agency for Cancer; cited from earlier work
rats = conditions: oral administration, hydrochloride salt, ref International Agency for Cancer; cited from earlier work
bladder cancer [9] = conditions: occupationally exposed workers; cited from earlier work
[10] = rats, urine; cited from earlier work
mice = conditions: oral administration, hydrochloride salt, ref International Agency for Cancer; cited from earlier work
Calf thymus DNA = experiment: Formation of DNA adducts by [14C]alkylanilines in vitro with human hepatic S9; assay type: biochemical; conditions: human S9, 25–1000 nM alkylaniline (Figure 3)
Method in brief: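 Calf thymus DNA (1 mg/ml) was incubated with human hepatic S9 (2 mg/ml) in 50 mM Tris pH 7.4 with NADPH regeneration (1.3 mM NADP+, 3.3 mM glucose-6-phosphate, 3.3 mM MgCl2, 0.1 U G6P dehydrogenase) and [14C]alkylaniline at 25, 100 or 1000 nM. Purified DNA-bound radiolabel was measured by accelerator mass spectrometry, as adducts per 10^8 nucleotides (±SD; N = 4).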

[11] = tested on: S9 from human, rat, dog and mouse liver; conditions: cited from earlier work
Escherichia coli = conditions: cited from earlier work
[12] = tested on: Chinese hamster ovary (CHO) cells; conditions: with and without exogenous metabolic activation; cited from earlier work
rat hepatocytes = conditions: cited from earlier work
bone marrow of male mice = conditions: oral doses of up to 375 mg/kg/day; cited from earlier work
human liver microsomes = conditions: unpublished results; cited from earlier work
[13] = tested on: recombinant human P450s (1A1, 1A2, 1B1, 2A6 and 2E1); conditions: five recombinant human P450s tested; unpublished results; cited from earlier work
E.coli K12 = conditions: host-mediated assay after feeding to mice; cited from earlier work
male and female rats = conditions: dose-dependent; cited from earlier work
Salmonella typhimurium = conditions: multiple bacterial strains, presence or absence of exogenous activating systems; cited from earlier work
Drosophila melanogaster = conditions: feeding or injecting; cited from earlier work
rat liver microsomes = conditions: unpublished results; cited from earlier work
[14] = tested on: mouse L5178Y lymphoma cells; conditions: with and without exogenous metabolic activation; cited from earlier work

SMILES: Nc1ccc(-c2ccccc2)cc1 [4-aminobiphenyl, reference compound]
hepatic DNA adducts (hepatic DNA): ~500 adducts per 10^8 normal bases

SMILES: N[C@@H](CCC(=O)N[C@@H](CSc1cc(O)c(SC[C@H](NC(=O)CC[C@H](N)C(=O)O)C(=O)NCC(=O)O)c(SC[C@H](NC(=O)CC[C@H](N)C(=O)O)C(=O)NCC(=O)O)c1O)C(=O)NCC(=O)O)C(=O)O [TGHQ, 2,3,5-tris-(glutathion-S-yl)hydroquinone]
effect on TRE and NF-kappaB-binding activity [1]: modulates

SMILES: Cc1cc(C)cc(N)c1 [3,5-DMA, 3,5-dimethylaniline]
mutagenicity [2]: mutagenic only in cells expressing the metabolizing enzymes
enhancement of DNA adduct formation by promotion of NAT activity (ct-DNA): 53%
labeling of tissue DNA (tissue DNA): detectable labeling of DNA
cell death [3]: induced cell death
contribution of aryl sulfotransferase relative to NAT2 [4]: more effective in potentiating cytotoxicity but not mutagenicity
potency in inducing both responses (cytotoxicity and mutagenicity), influence of NER status [4]: greatly enhanced in the NER-deficient cells
cytotoxicity [4]: cytotoxic
cytotoxicity [5]: cytotoxic
influence of NER status on cytotoxicity [5]: enhanced by NER deficiency
mutagenicity [6]: not mutagenic
association with bladder cancer risk (bladder cancer [7]): independently associated with risk for development of bladder cancer

SMILES: CC(=O)Nc1ccc(O)cc1 [acetaminophen]
Nrf2 nuclear translocation (Nrf2): can initiate nuclear translocation of Nrf2

SMILES: Cc1cc(C)cc(NO)c1 [N-hydroxy-3,5-DMA]
HPRT mutagenicity [8]: mutagenic

SMILES: Cc1ccccc1N [o-toluidine]
carcinogenicity category (humans): Group 1
tumour induction (rats): increased the incidence of tumours in multiple organs
human carcinogenicity finding (bladder cancer [9]): is indeed a human bladder carcinogen
production of an N-hydroxylamine in vivo [10]: urinary excretion of N-hydroxy-o-toluidine
tumour induction (mice): increased incidence of haemangiomas and haemangiosarcomas and hepatocellular carcinomas or adenomas

DNA binding of 3-EA compared with the other two alkylanilines (Calf thymus DNA): nearly identical to ∼6-fold less
SMILES: CCc1cccc(N)c1 [3-EA, 3-ethylaniline]
decrease of DNA adduct level by promotion of NAT activity (ct-DNA): 28%
labeling of tissue DNA (tissue DNA): detectable labeling of DNA
viability [3]: did not cause reduced viability
association with bladder cancer risk (bladder cancer [7]): independently associated with risk for development of bladder cancer
N-hydroxylation rate compared with 3,5-DMA or 2,6-DMA [11]: several times greater

SMILES: CCc1cccc(NO)c1 [N-hydoxy-3-EA]
viability [3]: did not cause reduced viability

SMILES: Cc1cccc(C)c1N [2,6-DMA, 2,6-dimethylaniline]
carcinogenicity category (humans): Group 2B
mutagenicity [2]: mutagenic only in cells expressing the metabolizing enzymes
decrease of DNA adduct level by promotion of NAT activity (ct-DNA): 78%
activity in DNA damage and repair assay (Escherichia coli): nor was it active
labeling of tissue DNA (tissue DNA): detectable labeling of DNA
genotoxic effects induced [12]: sister chromatid exchange and chromosomal aberrations
cell death [3]: induced cell death
contribution of aryl sulfotransferase relative to NAT2 [4]: more effective in potentiating cytotoxicity but not mutagenicity
potency in inducing both responses (cytotoxicity and mutagenicity), influence of NER status [4]: greatly enhanced in the NER-deficient cells
cytotoxicity [4]: cytotoxic
unscheduled DNA synthesis (rat hepatocytes): did not induce unscheduled DNA synthesis
cytotoxicity [5]: cytotoxic
influence of NER status on cytotoxicity [5]: enhanced by NER deficiency
micronuclei (bone marrow of male mice): No increase of micronuclei
conversion to the corresponding hydroxylamine (human liver microsomes): readily apparent
mutagenicity [6]: not mutagenic
N-hydroxylation activity [13]: only 2A6 exhibited N-hydroxylation activity
genotoxic effect (E.coli K12): No genotoxic effect
tumour induction (male and female rats): inducing carcinomas and papillary adenomas of the nasal cavity
mutagenicity (Salmonella typhimurium): neither mutagenic
sex-linked recessive lethal effect (Drosophila melanogaster): nor was feeding or injecting it effective
conversion to the corresponding hydroxylamine (rat liver microsomes): undetectable activity
mutation induction [14]: induced mutations
hepatic DNA adducts (hepatic DNA): < 3.2 adducts per 10^8 normal bases
association with bladder cancer risk (bladder cancer [7]): independently associated with risk for development of bladder cancer

SMILES: Cc1ccc(N)c(C)c1 [2,4-dimethylaniline]
hepatic DNA adducts (hepatic DNA): < 3.2 adducts per 10^8 normal bases

— paper PMC2802674 (Carcinogenesis, 2009)
